Most compounds without a hit are left out; they make up all but 27% or so of the library.
CYP2C9 inhib – blocks human cytochrome P450 2C9. inhibition, % at 5 µM. AID 777. 96,000 compounds, 20% hits. CYP2C9 Supersomes, luciferin-H conversion, luminescence. P11712;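 active = blocking of liver enzyme CYP2C9 beyond about 50% at 5 µM, limit read from the data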
Target sequence (P11712 whole entry, looked up): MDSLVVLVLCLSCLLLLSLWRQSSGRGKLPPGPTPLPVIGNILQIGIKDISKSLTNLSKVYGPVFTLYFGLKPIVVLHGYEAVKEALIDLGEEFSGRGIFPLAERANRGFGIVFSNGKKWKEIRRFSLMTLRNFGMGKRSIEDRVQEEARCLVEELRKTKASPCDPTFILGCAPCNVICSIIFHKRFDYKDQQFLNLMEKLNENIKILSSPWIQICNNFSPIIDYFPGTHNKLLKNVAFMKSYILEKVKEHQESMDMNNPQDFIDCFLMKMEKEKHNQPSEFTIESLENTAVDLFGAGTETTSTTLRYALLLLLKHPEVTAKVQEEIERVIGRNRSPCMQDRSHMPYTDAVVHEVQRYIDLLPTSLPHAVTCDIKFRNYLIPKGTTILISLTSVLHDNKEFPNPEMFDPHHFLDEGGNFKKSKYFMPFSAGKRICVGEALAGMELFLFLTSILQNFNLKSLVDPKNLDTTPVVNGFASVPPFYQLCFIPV
CYP2C19 inhib – human CYP2C19 inhibition; P33261; CYP2C19 Supersomes, luciferin-H EGE luminescence, 30 min; inhibition, % at 5 µM; 96,000 compounds, 21% hits; AID 778;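 active = CYP2C19 inhibition above a set limit at 5 µM in the primary screen, cut at about 50% in these data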;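 also: plate controls were negative control wells for no effect and 2.5 mM tranylcypromine positive control for full effect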
CYP2C9 act – increases human cytochrome P450 2C9 activity. 96,000 compounds, 1.4% hits. AID 1024. P11712. recombinant CYP2C9, luciferin-H conversion, luminescence; hits give high values; factor 1 = untreated enzyme, 0 = blocked. activation factor at 5 µM;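 active = activation factor of 2 or more for CYP2C9 at a 5 µM dose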;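 also: 0 = sulfaphenazole-blocked wells and 1 = vehicle-only wells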
HIV Rev-RRE inh – HIV Rev-RRE protein-RNA interaction inhibition. 97,000 compounds, 0.79% hits. inhibition, % at 8 µM. P05866. Rev peptide-RRE RNA binding, FRET. AID 704;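 active = inhibition above the screen-wide mean plus 3 SD, cut at about 35% in these data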;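 also: 0% = median DMSO wells and 100% = median Neomycin B control wells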
Target sequence (P05866 whole entry, looked up): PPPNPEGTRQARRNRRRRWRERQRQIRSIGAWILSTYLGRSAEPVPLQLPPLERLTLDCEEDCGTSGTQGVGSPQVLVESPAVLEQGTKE
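Test system – labelled RRE RNA duplex and labelled Rev peptide · Signal – fluorescein-to-Cy5 FRET, 480 nm excitation · Evaluation – % inhibition of FRET ratio versus controls · Benchmarks – DMSO low control, neomycin B high control · Incubation – 5 min RNA-compound premix plus 15 min binding step, 25 °C · Medium – HEPES pH 7.5 salt buffer with EDTA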
Cav3 T inh – human Cav3.2 channel inhibition, primary screen; O95180; Cav3.2-expressing cells, Fluo-4 calcium fluorescence FDSS; hits give low values; B-score at 10 µM; 100,000 compounds, 4% hits; AID 449739;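 active = single-dose well whose peak fluorescence ratio is a statistical outlier from its plate by either plate-standardised score or position-corrected B-score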
CYP2C19 activ – increases human CYP2C19 enzyme activity; P33261; activation factor at 5 µM; 96,000 tested, under 10 active; recombinant CYP2C19, luciferin-H EGE luminescence; hits give high values; 0 = fully inhibited enzyme, 1 = untreated enzyme;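 active = activation factor of at least 2 at 5 µM in the primary screen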;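 also: 0 = wells with 2.5 mM tranylcypromine and 1 = vehicle-only wells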
* = called active by the depositor; . = not tested or not shown; [ ] = remark or other dose.

SMILES	CYP2C9 inhib	CYP2C19 inhib	CYP2C9 act	HIV Rev-RRE inh	Cav3 T inh	CYP2C19 activ
O=C(CSc1nnc(Cc2cc(=O)[nH]c(=O)[nH]2)n1-c1ccc(F)cc1)NC1CCCC1	-7	-17	1.1	11	-0.26	1.2
O=C1c2ccccc2-c2onc3ccc(NCCCn4ccnc4)c1c23	97*	92*	0	137*[fluorescence artefact?]	-1.2	0.1
CN1CCN(CCCNC(=O)c2cn(C3CCCCC3)c(=O)c3c2c2ccccc2n3C)CC1	1	34	1	5	1.4	0.7
CCOc1ccc2nc(NC(=O)C(NS(=O)(=O)c3cccc4nsnc34)C(C)C)sc2c1 (configuration not stated)	48	70*	0.5	5	-1.5	0.3
O=C(O)CCC(NS(=O)(=O)c1ccc(-c2ccccc2)cc1)C(=O)O (configuration not stated)	-13	-3	1.1	8	0.093	1
Cc1ccc(C2CC(c3ccccc3)n3ncnc3N2)cc1 (configuration not stated)	65*	98*	0.4	.	-1	0
O=C(N[C@H](CO)Cc1ccccc1)c1ccco1	.	.	.	.	0.66	.
CC(/C=C1\SC(=S)N(NC(=O)c2ccc(C)cc2)C1=O)=C\c1ccccc1	61*	18	0.4	8	-2.3	0.8
COc1cccc(N(CC(=O)NCc2cccnc2)S(C)(=O)=O)c1	11	44	0.9	3	1.3	0.6
CC(C)(C)c1ccc(C(=O)N2CCC(=O)N(C(CO)Cc3ccccc3)CC2)cc1 (configuration not stated)	.	.	.	.	0.034	.
CCOc1ccc(CC(=O)Nc2c(C(N)=O)oc3ccccc23)cc1OCC	.	.	.	-2	0.44	.
O=C(Nc1cc2c(cc1Br)OCCO2)c1ccco1	.	.	.	7	0.53	.
CCOC(=O)C1(Cc2ccccc2)NC(c2ccccc2F)C2C(=O)N(CC)C(=O)C21 (configuration not stated)	8	48	0.9	6	-1.8	0.5
Cc1ccccc1-c1noc(N)c1C#N	43	7	0.6	14	0.019	0.9
CCOC(=O)C1CCN(S(=O)(=O)Cc2ccc(Cl)cc2)CC1	93*	87*	0.1	-1	-0.18	0.1
Cc1ccc(C)n1-n1c(C)nc2scc(-c3cccs3)c2c1=O	71*	79*	0.3	.	-3.9*	0.2
O=[N+]([O-])c1cccc(/C=N\N2CCN(Cc3ccccc3Cl)CC2)c1	.	.	.	3	-1.8	.
Cc1ccc(S(=O)(=O)N2CCC(C(=O)NCCCN3CCCCCC3)CC2)cc1	9	7	0.9	13	0.031	0.9
Cc1ccccc1CS(=O)(=O)CCC(=O)NCc1ccccn1	-16	8	1.2	4	0.076	0.9
CN(C)/C=N/c1cc(=O)n(C)c(=O)n1Cc1ccccc1	.	.	.	.	2.2	.
Cc1cccc(Nc2ncnc3ccccc23)c1	46	59*	0.5	8	0.43	0.4
O=C(CCCSc1nc2ccccc2[nH]1)Nc1nnc(-c2ccccc2)o1	52*	42	0.5	3	.	0.6
C=CCn1c(SCC(=O)Nc2nc(C)cs2)nnc1C(C)NC(=O)c1ccccc1Cl (configuration not stated)	.	.	.	1	-0.19	.
Nc1c(C(=O)c2ccccc2)sc(Nc2ccccc2)c1S(=O)(=O)c1ccccc1	.	.	.	10	-3.8*	.
CC12CC3CC(C)(C1)CC(C(=O)Nc1nn[nH]n1)(C3)C2	-2	11	1	.	0.23	0.9
SMILES	CYP2C9 inhib	CYP2C19 inhib	CYP2C9 act	HIV Rev-RRE inh	Cav3 T inh	CYP2C19 activ
COc1ccc(N2CCN(C(CNC(=O)c3cccc(Cl)c3)c3cccnc3)CC2)cc1 (configuration not stated)	56*	34	0.4	-2	0.24	0.7
Cc1cccc(S(=O)(=O)c2c(N)n(Cc3ccco3)c3nc4ccccc4nc23)c1	96*	91*	0	74*	-2.5	0.1
CC(C)C1COC(c2cccc3ccccc23)=N1 (configuration not stated)	.	.	.	.	0.28	.
CCCCc1nc(NCCN2CCOCC2)c(C#N)c2c1COC(C)(C)C2	69*	28	0.3	6	-0.48	0.7
COc1ccc(C2=Nn3c(nnc3-c3ccncc3)SC2)cc1	56*	34	0.4	3	0.49	0.7
Cc1nc2cc(N3CCCCC3)c(NC(=O)c3ccncc3)cc2c(=O)n1Cc1ccc(Cl)cc1	74*	48	0.3	6	.	0.5
O=S1(=O)N=C(N2CCc3ccccc3C2)c2ccccc21	-20	40	1.2	6	1.6	0.6
Cc1nn(-c2ccccc2)c(C)c1C(=O)OCC(=O)Nc1ccc2c(c1)OCO2	89*	95*	0.1	5	-1.1	0
O=C(CCN1C(=O)COc2ccccc21)NCc1cccs1	-10	84*	1.1	8	0.38	0.2
CCCC(=O)n1nc(-c2ccc(OC)cc2)nc1N	-1	53*	1	0	1.3	0.5
CCOC(=O)C(C(=O)Nc1ccc(C)cc1)C1CCCCC1 (configuration not stated)	56*	79*	0.4	1	0.75	0.2
Cc1ccc(-n2nc3c([n+]2[O-])CCc2c-3no[n+]2[O-])cc1	-34	-22	1.3	.	-1.6	1.2
c1ccc(-c2nc3cnccn3c2Nc2ccc3c(c2)OCCO3)cc1	.	.	.	9	-1.3	.
Cn1cc(S(=O)(=O)Nc2cccc(F)c2)c(=O)n(C)c1=O	12	20	0.9	6	0.1	0.8
CC(=O)NS(=O)(=O)c1ccc(NS(=O)(=O)c2ccc(F)cc2)cc1	59*	3	0.4	7	0.16	1
O=C(Cn1cnc2c(nnn2Cc2ccccc2)c1=O)NCC1CCCO1 (configuration not stated)	-11	-6	1.1	.	0.24	1.1
CCOC(=O)c1c(C)nc2c(c1-c1ccc(OC)cc1)C(=O)CC(C)(C)C2	18	13	0.8	6	2.2	0.9
CS(=O)(=O)N(CC(=O)O)c1cc(Cl)cc(Cl)c1	-14	-13	1.1	10	0.85	1.1
COC(=O)c1c(-c2ccco2)csc1NC(=O)C1CC=CCC1C(=O)O (configuration not stated)	4	5	1	11	0.64	1
COc1ccc(N(C(=O)C2CCCCC2)C2C=CS(=O)(=O)C2)c(OC)c1 (configuration not stated)	15	21	0.8	1	-0.48	0.8
C/C(CCc1ccc2c(c1)OCO2)=N\N=C1\NC(=O)CC(C(=O)Nc2ccccc2)S1 (configuration not stated)	68*	22	0.3	-1	-3.8	0.8

Screening results deposited in PubChem BioAssay by several laboratories.
